# Some of the results follow. A number with no mark means an inactive call. Active and inactive are the calls of the source.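 Rule for the calls: active = mean inhibition over triplicates exceeds the hit threshold derived for the earlier primary screening run (cut at about 25% in these data); inactive = the rest.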
# Molecular target: Arf-GAP with SH3 domain, ANK repeat and PH domain-containing protein 1 (Homo sapiens) (UniProt Q9ULH1)
# Experiment: ASAP1 GAP activity inhibitors, confirmation, biochemical, fluorescence polarization, human, triplicate (AID 624431)
# Conditions: ASAP1-stimulated Arf1 GTPase, GDP fluorescence polarization; at 16.5 µM; active compounds read high
# Method in brief: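 Detection: Fluorescence polarization, free GDP displacing antibody-bound GDP Alexa 633 tracer | System: ASAP1 GAP domain protein (residues 325-724) | Schedule: 20-min ASAP1–compound and 120-min Arf1-GTP steps at 25 °C, 60-min tracer | Benchmarks: Wells without ASAP1 as full-inhibition reference control | Read-out: % inhibition versus wells lacking ASAP1 | Compound dosing: 16.5 µM single dose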
# Arf-GAP with SH3 domain, ANK repeat and PH domain-containing protein 1 (Homo sapiens), sequence (Q9ULH1 325-724 limits assumed): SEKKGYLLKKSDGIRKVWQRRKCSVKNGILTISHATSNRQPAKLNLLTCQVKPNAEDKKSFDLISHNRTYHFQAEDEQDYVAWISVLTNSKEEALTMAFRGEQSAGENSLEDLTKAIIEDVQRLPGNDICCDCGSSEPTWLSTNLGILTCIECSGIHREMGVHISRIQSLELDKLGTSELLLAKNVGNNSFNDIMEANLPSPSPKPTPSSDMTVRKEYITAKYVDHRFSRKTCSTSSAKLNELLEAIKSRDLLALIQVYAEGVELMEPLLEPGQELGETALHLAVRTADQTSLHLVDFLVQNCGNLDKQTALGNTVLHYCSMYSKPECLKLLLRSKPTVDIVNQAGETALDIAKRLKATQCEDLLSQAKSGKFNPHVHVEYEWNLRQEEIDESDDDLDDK
row,SMILES,inhibition
1,COC(=O)c1ccc(NCC(=O)c2ccccc2)cc1,-2.85%
2,COc1ccc(/C=N/Nc2ncnc3sc4c(c23)CCCC4)cc1O,26.2% (active)
3,CC(=O)Nc1cc(-c2ccc(N3CCN(C)CC3)cc2)cn2c(-c3ccc(F)cc3)cnc12,40.5% (active)
4,O=c1/c(=C/c2ccc(CNS(=O)(=O)c3ccccc3)o2)sc2n1CCN=2,-9.13%
5,C=CCC[C@@H](CCCCC)OC(=O)/C=C/[C@@H](O)[C@H](O)C[C@H](O)CC=C,1.35%
6,Cc1cccc(-n2ncc(Cl)c(Cl)c2=O)c1,-3.51%
